ChEMBL document CHEMBL1154837, “Identification of antibacterial and antifungal pharmacophore sites for potent bacteria and fungi inhibition: indolenyl sulfonamide derivatives” (Eur J Med Chem, 2010)
≈ marks a conversion by molar mass, not a printed value.

Experiments:
[1] = test system: Fusarium solani; assay: Antimicrobial activity against Fusarium solani at 200 ug/ml after 7 days; assay type: functional; details: 168 h
Outline: (§1)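 Sabouraud dextrose agar was seeded with fungal spore suspension at 10^5 cfu/mL and poured into Petri plates. Discs soaked with compound at 200 µg/mL in DMSO were placed on the agar surface. Plates were incubated at 32 °C for seven days. Results were recorded as % inhibition, with miconazole and amphotericin B as reference drugs.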

[2] = test system: Nakaseomyces glabratus; assay: Antimicrobial activity against Candida glabrata at 200 ug/ml after 7 days; assay type: functional; details: 168 h; outline: as §1
[3] = test system: Shigella flexneri; assay: Antimicrobial activity against Shigella flexneri at 1 mg/ml by agar-well diffusion method; assay type: functional; details: read-out: IZ
Outline: (§2)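 Agar-well diffusion on nutrient agar. The surface was swabbed with 2–8 h old inocula of about 10^4–10^6 CFU/mL. Wells were 6 mm across and at least 24 mm apart. Each well received sample at 1 mg/mL in DMSO. DMSO served as negative control and imipenem as positive control. Plates were incubated at 37 °C for 24 h, and the diameter of the complete-inhibition zone was measured in mm.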

[4] = test system: Salmonella enterica; assay: Antimicrobial activity against Salmonella typhi after 24 hrs by disk diffusion assay; assay type: functional, Salmonella enterica subsp. enterica serovar Typhi
[5] = test system: Salmonella enterica; assay: Antimicrobial activity against Salmonella typhi at 1 mg/ml by agar-well diffusion method; assay type: functional, Salmonella enterica subsp. enterica serovar Typhi; details: read-out: IZ
Outline: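 Agar-well diffusion on nutrient agar. Plates were swabbed with 2–8 h old inoculum at about 10^4–10^6 CFU/mL, and 6 mm wells were cut at least 24 mm apart. Test sample 1 mg/mL in DMSO. DMSO served as negative control and imipenem as positive control. Plates were incubated at 37 °C for 24 h, and the diameter of complete-inhibition zones was measured (mm).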

[6] = test system: Staphylococcus aureus; assay: Antimicrobial activity against Staphylococcus aureus at 1 mg/ml by agar-well diffusion method; assay type: functional; details: read-out: IZ; outline: as §2
[7] = test system: Candida albicans; assay: Antimicrobial activity against Candida albicans at 200 ug/ml after 7 days; assay type: functional; details: 168 h; outline: as §1
[8] = test system: Escherichia coli; assay: Antimicrobial activity against Escherichia coli at 1 mg/ml by agar-well diffusion method; assay type: functional; details: read-out: IZ; outline: as §2
[9] = test system: Shigella flexneri; assay: Antimicrobial activity against Shigella flexneri after 24 hrs by disk diffusion assay; assay type: functional
Outline: (§3)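 MIC by disc diffusion, using discs prepared with 10, 25, 50 and 100 µg/mL of compound.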

[10] = test system: Bacillus subtilis; assay: Antimicrobial activity against Bacillus subtilis after 24 hrs by disk diffusion assay; assay type: functional; outline: as §3
[11] = test system: Bacillus subtilis; assay: Antimicrobial activity against Bacillus subtilis at 1 mg/ml by agar-well diffusion method; assay type: functional; details: read-out: IZ; outline: as §2
[12] = test system: Pseudomonas aeruginosa; assay: Antimicrobial activity against Pseudomonas aeruginosa at 1 mg/ml by agar-well diffusion method; assay type: functional; details: read-out: IZ; outline: as §2
[13] = test system: Aspergillus flavus; assay: Antimicrobial activity against Aspergillus flavus at 200 ug/ml after 7 days; assay type: functional; details: 168 h; outline: as §1
[14] = test system: Escherichia coli; assay: Antimicrobial activity against Escherichia coli after 24 hrs by disk diffusion assay; assay type: functional; outline: as §3
[15] = test system: Candida albicans; assay: Antimicrobial activity against Candida albicans after 7 days; assay type: functional
[16] = test system: Trichophyton longifusum; assay: Antimicrobial activity against Trichophyton longifusum after 7 days; assay type: functional
[17] = test system: Nakaseomyces glabratus; assay: Antimicrobial activity against Candida glabrata after 7 days; assay type: functional
[18] = test system: Fusarium solani; assay: Antimicrobial activity against Fusarium solani after 7 days; assay type: functional
[19] = test system: Microsporum canis; assay: Antimicrobial activity against Microsporum canis after 7 days; assay type: functional

Which results are given for `N=C(N)NS(=O)(=O)c1ccc(/N=C/c2c[nH]c3ccccc23)cc1`?
growth inhibition at 200 µg/mL [1]: 35%; growth inhibition at 200 µg/mL [2]: 55%; zone of inhibition at 1000 µg/mL [3]: 22 mm; MIC [4]: 293 µM (≈ 100 µg/mL); zone of inhibition at 1000 µg/mL [5]: 23 mm; zone of inhibition at 1000 µg/mL [6]: 22 mm; growth inhibition at 200 µg/mL [7]: 35%; zone of inhibition at 1000 µg/mL [8]: 23 mm; MIC [9]: 146 µM (≈ 50 µg/mL); MIC [10]: 146 µM (≈ 50 µg/mL); zone of inhibition at 1000 µg/mL [11]: 23 mm; zone of inhibition at 1000 µg/mL [12]: 18 mm; growth inhibition at 200 µg/mL [13]: 30%

Which growth inhibition at 200 µg/mL [1] does the source give for `O=S(=O)(Nc1ncccn1)c1ccc(/N=C/c2c[nH]c3ccccc23)cc1` here?
Its growth inhibition at 200 µg/mL is 70%.

And the growth inhibition at 200 µg/mL [2]?
The growth inhibition at 200 µg/mL was 20%.

What about the zone of inhibition at 1000 µg/mL [3] of the same molecule?
Its zone of inhibition at 1000 µg/mL is 18 mm.

What about the zone of inhibition at 1000 µg/mL [5] of the same molecule?
The zone of inhibition at 1000 µg/mL was 17 mm.

And the zone of inhibition at 1000 µg/mL [6]?
Its zone of inhibition at 1000 µg/mL is 19 mm.

What about the growth inhibition at 200 µg/mL [7] of the same molecule?
The growth inhibition at 200 µg/mL was 35%.

What about the zone of inhibition at 1000 µg/mL [8] of the same molecule?
The zone of inhibition at 1000 µg/mL was 19 mm.

And the zone of inhibition at 1000 µg/mL [11]?
The zone of inhibition at 1000 µg/mL was 19 mm.

And the zone of inhibition at 1000 µg/mL [12]?
The zone of inhibition at 1000 µg/mL was 20 mm.

What about the growth inhibition at 200 µg/mL [13] of the same molecule?
The growth inhibition at 200 µg/mL was 25%.

`O=S(=O)(Nc1nccs1)c1ccc(/N=C/c2c[nH]c3ccccc23)cc1` was tested. Which growth inhibition at 200 µg/mL [1] did it give?
Its growth inhibition at 200 µg/mL is 80%.

What about the growth inhibition at 200 µg/mL [2] of the same molecule?
The growth inhibition at 200 µg/mL was 60%.

What about the zone of inhibition at 1000 µg/mL [3] of the same molecule?
Its zone of inhibition at 1000 µg/mL is 23 mm.

What about the MIC [4] of the same molecule?
Its MIC is 262 µM (≈ 100 µg/mL).

And the zone of inhibition at 1000 µg/mL [5]?
The zone of inhibition at 1000 µg/mL was 23 mm.

What about the zone of inhibition at 1000 µg/mL [6] of the same molecule?
The zone of inhibition at 1000 µg/mL was 23 mm.

And the growth inhibition at 200 µg/mL [7]?
The growth inhibition at 200 µg/mL was 40%.

And the MIC [14]?
Its MIC is 262 µM (≈ 100 µg/mL).

And the zone of inhibition at 1000 µg/mL [8]?
The zone of inhibition at 1000 µg/mL was 24 mm.

And the MIC [9]?
The MIC was 131 µM (≈ 50 µg/mL).

What about the zone of inhibition at 1000 µg/mL [11] of the same molecule?
Its zone of inhibition at 1000 µg/mL is 24 mm.

What about the zone of inhibition at 1000 µg/mL [12] of the same molecule?
Its zone of inhibition at 1000 µg/mL is 20 mm.

And the growth inhibition at 200 µg/mL [13]?
Its growth inhibition at 200 µg/mL is 30%.

What does the source list for `C[C@@H](O)[C@H]1C(=O)N2C(C(=O)O)=C(SCCNC=N)C[C@H]12` [IMIPENEM ANHYDROUS]?
zone of inhibition at 1000 µg/mL [3]: 27 mm; zone of inhibition at 1000 µg/mL [5]: 27 mm; zone of inhibition at 1000 µg/mL [6]: 30 mm; zone of inhibition at 1000 µg/mL [8]: 30 mm; zone of inhibition at 1000 µg/mL [11]: 28 mm; zone of inhibition at 1000 µg/mL [12]: 26 mm

With `Cc1noc(NS(=O)(=O)c2ccc(/N=C/c3c[nH]c4ccccc34)cc2)c1C` as the molecule, how does the growth inhibition at 200 µg/mL [1] read?
The growth inhibition at 200 µg/mL was 65%.

And the growth inhibition at 200 µg/mL [2]?
The growth inhibition at 200 µg/mL was 55%.

What about the zone of inhibition at 1000 µg/mL [3] of the same molecule?
Its zone of inhibition at 1000 µg/mL is 19 mm.

And the zone of inhibition at 1000 µg/mL [5]?
The zone of inhibition at 1000 µg/mL was 20 mm.

And the zone of inhibition at 1000 µg/mL [6]?
The zone of inhibition at 1000 µg/mL was 20 mm.

What about the growth inhibition at 200 µg/mL [7] of the same molecule?
Its growth inhibition at 200 µg/mL is 45%.

What about the zone of inhibition at 1000 µg/mL [8] of the same molecule?
Its zone of inhibition at 1000 µg/mL is 23 mm.

And the zone of inhibition at 1000 µg/mL [11]?
Its zone of inhibition at 1000 µg/mL is 17 mm.

And the zone of inhibition at 1000 µg/mL [12]?
Its zone of inhibition at 1000 µg/mL is 19 mm.

And the growth inhibition at 200 µg/mL [13]?
Its growth inhibition at 200 µg/mL is 55%.

`Clc1ccc(COC(Cn2ccnc2)c2ccc(Cl)cc2Cl)c(Cl)c1` (stereo not given) [MICONAZOLE] was tested. Which MIC [15] did it give?
Its MIC is 266 µM (≈ 111 µg/mL).

What about the MIC [16] of the same molecule?
Its MIC is 168 µM (≈ 70 µg/mL).

What about the MIC [17] of the same molecule?
Its MIC is 266 µM (≈ 111 µg/mL).

What about the MIC [18] of the same molecule?
The MIC was 176 µM (≈ 73.3 µg/mL).

And the MIC [19]?
Its MIC is 236 µM (≈ 98.4 µg/mL).

Which growth inhibition at 200 µg/mL [1] does the source give for `NS(=O)(=O)c1ccc(/N=C/c2c[nH]c3ccccc23)cc1` here?
The growth inhibition at 200 µg/mL was 43%.

And the growth inhibition at 200 µg/mL [2]?
The growth inhibition at 200 µg/mL was 25%.

What about the zone of inhibition at 1000 µg/mL [3] of the same molecule?
The zone of inhibition at 1000 µg/mL was 18 mm.

And the zone of inhibition at 1000 µg/mL [5]?
Its zone of inhibition at 1000 µg/mL is 20 mm.

And the zone of inhibition at 1000 µg/mL [6]?
Its zone of inhibition at 1000 µg/mL is 18 mm.

What about the growth inhibition at 200 µg/mL [7] of the same molecule?
The growth inhibition at 200 µg/mL was 40%.

And the zone of inhibition at 1000 µg/mL [8]?
Its zone of inhibition at 1000 µg/mL is 21 mm.

And the zone of inhibition at 1000 µg/mL [11]?
The zone of inhibition at 1000 µg/mL was 20 mm.

What about the zone of inhibition at 1000 µg/mL [12] of the same molecule?
The zone of inhibition at 1000 µg/mL was 19 mm.

What about the growth inhibition at 200 µg/mL [13] of the same molecule?
Its growth inhibition at 200 µg/mL is 55%.

What does the source list for `Cc1cc(C)nc(NS(=O)(=O)c2ccc(/N=C/c3c[nH]c4ccccc34)cc2)n1`?
growth inhibition at 200 µg/mL [1]: 75%; growth inhibition at 200 µg/mL [2]: 28%; zone of inhibition at 1000 µg/mL [3]: 19 mm; MIC [4]: 247 µM (≈ 100 µg/mL); zone of inhibition at 1000 µg/mL [5]: 22 mm; zone of inhibition at 1000 µg/mL [6]: 23 mm; growth inhibition at 200 µg/mL [7]: 60%; MIC [14]: 123 µM (≈ 50 µg/mL); zone of inhibition at 1000 µg/mL [8]: 24 mm; zone of inhibition at 1000 µg/mL [11]: 18 mm; zone of inhibition at 1000 µg/mL [12]: 20 mm; growth inhibition at 200 µg/mL [13]: 55%

Which results are given for `Cc1cc(NS(=O)(=O)c2ccc(/N=C/c3c[nH]c4ccccc34)cc2)no1`?
growth inhibition at 200 µg/mL [1]: 45%; growth inhibition at 200 µg/mL [2]: 40%; zone of inhibition at 1000 µg/mL [3]: 20 mm; zone of inhibition at 1000 µg/mL [5]: 19 mm; zone of inhibition at 1000 µg/mL [6]: 19 mm; growth inhibition at 200 µg/mL [7]: 25%; zone of inhibition at 1000 µg/mL [8]: 22 mm; MIC [10]: 263 µM (≈ 100 µg/mL); zone of inhibition at 1000 µg/mL [11]: 23 mm; zone of inhibition at 1000 µg/mL [12]: 17 mm; growth inhibition at 200 µg/mL [13]: 45%
